According to ChEMBL document CHEMBL6103596, “Design, Synthesis, and Biological Evaluation of BODIPY-Caged Resiquimod as a Dual-Acting Phototherapeutic” (J Med Chem, 2025):
Active and inactive are the calls of the source. The calls are words filed in the database; no cut-off is given here.

How the values were obtained:
[1] = Photorelease activity of the compound in aqueous medium at 30 uM measured after 1 hr under dark condition by UV-vis spectroscopy analysis; format: ADME; details: buffer
[2] = Photorelease activity of the compound in CH3CN at 532nm laser light measured upto 60 mins under argon condition by HPLC analysis relative to control; format: ADME; parameters: dose or concentration left out as unconfirmed; details: 1 h
AD293 = experiment: Cytotoxicity against human AD293 cells assessed as cell viability at 0.1 to 10 uM incubated for 24 hrs by MTT assay; format: toxicity, cell-based; details: ad293, 24 h, dose 0.1-10 µM
Summary of the method: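 AD293 cells seeded at 4 × 10^4 cells/well in DMEM with 10% FBS. Next day, compound (100 nM, 1 μM, 10 μM) or vehicle added in serum-free DMEM for 24 h, no irradiation. MTT (5 mg/mL reagent) added for 3 h at 37 °C, formazan dissolved in DMSO, absorbance read at 590 nm. Triplicate wells, four independent experiments.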

[3] = Phototoxicity in human HaCaT cells assessed as cell viability at 10 uM under 530 ot 650nm 30 mW LED light irradiation and measured after 72 hrs by CCK-8 method relative to control; format: functional; details: light or radiation study, read-out: Activity
Summary of the method: (§1)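 A549, HaCaT and HeLa cells seeded at 2 × 10^3 cells/well in phenol red-free DMEM with 10% FBS. After 24 h, medium replaced with 1% DMSO containing 10 μM compound. After 90 min, one plate kept dark and one exposed to 530 or 650 nm LED (30 mW) for 15 min. Plates incubated 72 h, then CCK-8 read at 450 nm. Viability taken relative to dark control. Triplicates (HaCaT six).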

[4] = Dark toxicity in human HeLa cells assessed as cell viability at 10 uM under dark condition and measured after 72 hrs by CCK-8 method relative to control; format: cell-based; details: read-out: Activity; summary of the method: as §1
[5] = Thermal stability of compound in DMSO-d6 at 37.5 degree C measured before 24 hrs by 1H NMR spectroscopy analysis; format: physicochemical
Summary of the method: (§2)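 Compound in DMSO-d6 followed by 1H NMR. Degradation taken from the intensity of three signals (one resiquimod, one BODIPY, and the linkage NH), each relative to the DMSO-d6 internal standard, and the three averaged.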

[6] = Dark toxicity in human HaCaT cells assessed as cell viability at 10 uM under dark condition and measured after 72 hrs by CCK-8 method relative to control; format: cell-based; details: read-out: Activity; summary of the method: as §1
[7] = Dark toxicity in human A549 cells assessed as cell viability at 10 uM under dark condition and measured after 72 hrs by CCK-8 method relative to control; format: cell-based; details: read-out: Activity; summary of the method: as §1
[8] = Photorelease activity of the compound in CH3CN at 532nm laser light measured upto 60 mins under air condition by HPLC analysis relative to control; format: ADME; parameters: dose or concentration left out as unconfirmed; details: 1 h
[9] = target: T1, Toll-like receptor 7 (Homo sapiens) (UniProt Q9NYK1); experiment: Activation of TLR7 in human AD293 cells assessed as IkappaB-alpha degradation at 10 uM preincubated with NAC followed by compound addition and measured after 30 mins under 650nm red light irradiation by Western blot analysis; format: cell-based; details: filed as activator
T1 sequence (whole entry): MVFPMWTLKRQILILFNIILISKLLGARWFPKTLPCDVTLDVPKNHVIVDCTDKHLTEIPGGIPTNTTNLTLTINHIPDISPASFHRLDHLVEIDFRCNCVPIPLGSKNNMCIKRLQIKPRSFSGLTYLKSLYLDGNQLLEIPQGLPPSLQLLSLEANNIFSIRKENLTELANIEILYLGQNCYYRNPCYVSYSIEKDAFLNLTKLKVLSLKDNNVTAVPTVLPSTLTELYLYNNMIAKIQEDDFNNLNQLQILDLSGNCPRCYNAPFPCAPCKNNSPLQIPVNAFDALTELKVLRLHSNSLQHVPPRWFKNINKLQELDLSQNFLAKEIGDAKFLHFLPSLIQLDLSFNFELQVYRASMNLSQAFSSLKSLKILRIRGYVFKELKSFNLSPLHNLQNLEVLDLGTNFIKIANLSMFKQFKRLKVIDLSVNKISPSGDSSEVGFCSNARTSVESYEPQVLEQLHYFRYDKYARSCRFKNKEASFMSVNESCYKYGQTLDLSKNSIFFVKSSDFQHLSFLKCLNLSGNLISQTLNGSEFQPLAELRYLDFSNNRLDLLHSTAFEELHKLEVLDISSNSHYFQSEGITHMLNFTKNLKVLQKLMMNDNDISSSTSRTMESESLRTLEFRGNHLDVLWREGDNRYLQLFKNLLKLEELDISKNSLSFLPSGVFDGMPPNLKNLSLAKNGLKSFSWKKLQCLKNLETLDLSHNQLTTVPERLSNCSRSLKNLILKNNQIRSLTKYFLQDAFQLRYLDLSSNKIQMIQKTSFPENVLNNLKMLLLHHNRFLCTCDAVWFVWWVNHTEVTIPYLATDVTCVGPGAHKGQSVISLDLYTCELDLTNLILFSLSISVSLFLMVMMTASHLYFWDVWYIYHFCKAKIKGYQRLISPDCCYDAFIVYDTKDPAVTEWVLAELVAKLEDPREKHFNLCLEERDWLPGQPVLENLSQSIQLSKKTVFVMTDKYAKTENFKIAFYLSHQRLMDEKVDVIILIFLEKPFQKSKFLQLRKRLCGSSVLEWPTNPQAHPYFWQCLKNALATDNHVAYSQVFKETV
Summary of the method: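 Stable TLR7-expressing AD293 line made by TLR7 plasmid transfection and hygromycin B selection (250 μg/mL, 10 days). Cells pretreated with N-acetyl-cysteine, then given 10 μM compound, with or without 30 min 650 nm red-light irradiation. Lysates run on 10% SDS-PAGE and blotted to PVDF. Total IκB probed (1:1000) with GAPDH loading control, ECL detection. Means of three experiments.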

[10] = Photophysical property of the compound assessed as fluorescence quantum yield; format: physicochemical
[11] = Phototoxicity in human HeLa cells assessed as cell viability at 10 uM under 530 ot 650nm 30 mW LED light irradiation and measured after 72 hrs by CCK-8 method relative to control; format: functional; details: light or radiation study, read-out: Activity; summary of the method: as §1
[12] = Photorelease activity of the compound in DMSO-d6 measured after 1 hr under 532nm YAG laser radiation by 1H NMR spectroscopy analysis relative to control; format: ADME
[13] = Thermal stability of compound in DMSO-d6 at 37.5 degree C measured after 3 days by 1H NMR spectroscopy analysis relative to control; format: physicochemical; details: 72 h; time 3 day; summary of the method: as §2
[14] = Thermal stability of compound in DMSO-d6 at 37.5 degree C measured after 2 days by 1H NMR spectroscopy analysis relative to control; format: physicochemical; details: 48 h; time 2 day; summary of the method: as §2
[15] = Thermal stability of compound in DMSO-d6 at 37.5 degree C measured after 1 day by 1H NMR spectroscopy analysis relative to control; format: physicochemical; details: 24 h; summary of the method: as §2
[16] = Photosensitizing ability of the compound assessed as singlet oxygen quantum yield under 600nm monochromatic light irradiation by DPBF based assay relative to control; format: functional
Summary of the method: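 Singlet oxygen generation followed by the decrease in DPBF absorbance under irradiation. DPBF (20–25 μm) used at 5–10-fold excess over compound (2.5–5 μm).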

[17] = Photorelease activity of the compound in CH3CN assessed as retention time under 532nm laser light by HPLC analysis; format: physicochemical
[18] = Photorelease activity of the compound in aqueous medium assessed as reduction in lamda maximum at 30 uM measured after 1 hr under 525 nm LED light radiation by UV-vis spectroscopy analysis; format: ADME; details: buffer
[19] = Photorelease activity of the compound in aqueous solution at 30 uM measured upto 200 mins under dark condition by 1H NMR spectroscopy analysis; format: ADME; details: buffer, 3.333 h
[20] = Photorelease activity of the compound in aqueous solution at 30 uM measured upto 200 mins under 660nm 400mW LED light by UV-vis spectroscopy analysis; details: buffer, 3.333 h
[21] = Photorelease activity of the compound in DMSO-d6 measured after 10 hrs under 660nm 400mW LED light by 1H NMR spectroscopy analysis relative to control; format: ADME

Row | SMILES | Activity (AD293) | Activity [5] | Activity [10] | Activity [13] [%] | Activity [14] [%] | Activity [15] [%] | Activity [16] [%] | also measured
1 | CCOCc1nc2c(NC(=O)OCC3=C4C(C)=CC(C)=[N+]4[B-](F)(F)n4c(C)cc(C)c43)nc3ccccc3c2n1CC(C)(C)O | Toxic | Not_active | 0.809 | 31 | 22 | 12 | 3.2 | Activity [1]: Not_active; Activity [2]: ~ 77%; viability at 10 µM [3]: 88%; viability at 72 h, 10 µM [4]: 2%; viability at 72 h, 10 µM [6]: 6%; viability at 72 h, 10 µM [7]: 19%; Activity [8]: ~ 68%; Activity [9]: Active; viability at 10 µM [11]: 54%; Activity [12]: 100%; Retention_time [17]: 6.8 min; Activity [18]: Active
2 | COCCOCCOCCOc1ccc(/C=C/C2=[N+]3C(=C(CO)c4c(C)cc(/C=C/c5ccc(OCCOCCOCCOC)cc5)n4[B-]3(F)F)C(C)=C2)cc1 | Non-toxic |  | 0.554 |  |  |  | 0.37 | 
3 | CCOCc1nc2c(NC(=O)OCC3=C4C(C)=CC(/C=C/c5ccc(OCCOCCOCCOC)cc5)=[N+]4[B-](F)(F)n4c(/C=C/c5ccc(OCCOCCOCCOC)cc5)cc(C)c43)nc3ccccc3c2n1CC(C)(C)O | Non-toxic | Not_active | 0.482 | 15 | 11 | 7 | 0.33 | Activity [19]: Not_active; Activity [20]: Active; Activity [21]: ~ 90%
